Experimental findings from ChEMBL document CHEMBL1955778, “Design and synthesis of novel 7-aminoquinazoline derivatives: antitumor and anticonvulsant activities” (Bioorg Med Chem Lett, 2012) are described below.

A short description of data set [1]: Therapeutic index, ratio of LD50 for mouse to ED50 for pentylenetetrazol-induced seizure in mouse. It counts as organism-based. Conditions: in vivo, read-out: Ratio LD50/ED50. The method, boiled down:
(§1)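 In mice, LD50 is the dose causing 50% mortality. ED50 is the dose protecting 50% of mice against pentylenetetrazole-induced seizures. Therapeutic index = LD50/ED50.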

A short description of data set [2]: Toxicity in ip dose mouse assessed as mortality. It counts as organism-based. To be noted: in vivo. The essentials: as §1
The test system of data set [3] is Mus musculus. As to the kind of experiment: Anticonvulsant activity in mouse assessed as protection against pentylenetetrazol-induced seizure at 1.4 mmol/kg, ip administered 30 min prior to pentylenetetrazol-challenge measured after 60 mins relative to control. It counts as functional.
For data set [4], the system named is Mus musculus. Nature of the data set: Anticonvulsant activity in mouse assessed as protection against strychnine-induced seizure at 1.4 mmol/kg, ip administered 30 min prior to strychnine-challenge measured after 60 mins relative to control. It counts as functional.
For data set [5], the system named is Mus musculus. Nature of the data set: Anticonvulsant activity in mouse assessed as protection against maximal electroshock-induced seizure at 1.4 mmol/kg, ip administered 30 min prior to maximal electroshock-challenge measured after 60 mins relative to control. It counts as functional.
The species entered for data set [6] is Mus musculus. Nature of the data set: Protective index, ratio of TD50 for mouse to ED50 for pentylenetetrazol-induced seizure in mouse. The class given is functional. The method, boiled down: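 Mice. Index is TD50/ED50. TD50 is the dose causing minimal neurological toxicity in 50% of mice in the Chimney test. ED50 is the dose protecting 50% of mice against pentylenetetrazole-induced seizures. Both are estimated from testing at several doses.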

The test system of data set [7] is Mus musculus. Nature of the data set: Anticonvulsant activity in ip dosed mouse assessed as protection against pentylenetetrazol-induced seizure administered 30 min prior to pentylenetetrazol-challenge measured after 60 mins. The class given is functional. The essentials: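 Mice received several doses for quantification. ED50 taken as the dose protecting 50% of mice against pentylenetetrazol-induced seizures.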

Data set [8] in a line: Neurotoxicity in ip dosed mouse assessed as impaired motor coordination administered 30 mins prior to test by chimney test. It counts as toxicity, organism-based. Conditions: in vivo. The method, boiled down:
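Mice, Chimney test. TD50 is the dose that produces minimal neurological toxicity (impaired motor coordination) in 50% of animals, estimated from testing at several doses.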

Data set [9] relates to Mus musculus. Nature of the data set: Anticonvulsant activity in mouse assessed as protection against picrotoxin-induced seizure at 1.4 mmol/kg, ip administered 30 min prior to picrotoxin-challenge measured after 60 mins relative to control. It counts as functional.
Data set [10] has as its system Mus musculus. Nature of the data set: Anticonvulsant activity in mouse assessed as protection against strychnine-induced seizure at 1.5 mmol/kg, ip administered 30 min prior to strychnine-challenge measured after 60 mins relative to control. The class given is functional.
Data set [11] relates to Mus musculus. As to the kind of experiment: Anticonvulsant activity in mouse assessed as protection against picrotoxin-induced seizure at 1.5 mmol/kg, ip administered 30 min prior to picrotoxin-challenge measured after 60 mins relative to control. The class given is functional.
In data set [12] the test system is Mus musculus. Nature of the data set: Anticonvulsant activity in mouse assessed as protection against maximal electroshock-induced seizure at 1.5 mmol/kg, ip administered 30 min prior to maximal electroshock-challenge measured after 60 mins relative to control. The class given is functional.
For data set [13], the system named is Mus musculus. As to the kind of experiment: Anticonvulsant activity in mouse assessed as protection against pentylenetetrazol-induced seizure at 1.5 mmol/kg, ip administered 30 min prior to pentylenetetrazol-challenge measured after 60 mins relative to control. The class given is functional.

On to `Cc1ccccc1-n1c(C)nc2ccccc2c1=O` [METHAQUALONE], for which, in data set [1], the selectivity ratio came out at 1.4. In addition, the LD50 in data set [2] turned out to be 2000 µmol/kg. Further, the Activity in data set [3] was determined as 100%; in data set [4], 0%; in data set [5], 100%; in data set [9], 50%. Besides, the “Ratio TD50/ED50” value in data set [6] worked out at 1.14. Also, the ED50 in data set [7] was determined as 1400 µmol/kg. In addition, the TD50 at 0.5 h in data set [8] amounted to 1600 µmol/kg.

With `CCCC(CCC)C(=O)[O-].[Na+]` [VALPROATE SODIUM], the Activity in data set [10], in data set [11], in data set [12] and in data set [13] was 100% in each case. For the same molecule, the median lethal dose (LD50) in [2] amounted to 3000 µmol/kg. Besides, the ED50 in [7] stood at 1500 µmol/kg. The TD50 at 0.5 h in data set [8] was 2700 µmol/kg.
